Each structure is given as a SMILES string.

The results in this text go back to ChEMBL document CHEMBL4513216, “Probing the Open Global Health Chemical Diversity Library for Multistage-Active Starting Points for Next-Generation Antimalarials” (ACS Infect Dis, 2020).

This data set is described as follows: Toxicity liver stage against HepG2, at 10uM. The class given is cell-based. The arrangement: test concentration 10 uM, cell line HepG2-A16-CD81EGFP. Conditions: human, HepG2-A16-CD81EGFP cells; read-out: INHIBITION
In a few lines: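 Uninfected HepG2-A16-CD81EGFP cells, 3 × 10^3 per well, 1536-well, plated on prespotted compound at 10 μM final, parasite-free screening media added to match infected plates; puromycin 10 μM positive, DMSO 0.5% negative; run in parallel with 48 h PbLuc assay at 37 °C, 5% CO2; viability by CellTiter-Glo luminescence, normalized to controls.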
Turning to `CN1CCCN(CC(CC(=O)Nc2ccc(Cl)cc2)C(=O)O)CC1` (configuration not stated), the cytotoxicity at 10 µM is -5.4%.
Next, `Cn1nc(CNC(=O)CC#N)c2c1CN(C(N)=O)CC2`: 3.8%; `COc1cc(N2C[C@H](C(=O)N3CCCC3)[C@@H]3CCO[C@@H]3C2)ncn1`: -0.211%; `c1cc(-c2ccc3c(c2)C2(CC3)CCN(c3nncs3)CC2)ccn1`: 1.13%.
Next, `COc1cccc(C2SCC(=O)Nc3ccsc32)c1OC` (configuration not stated): 0.661%; `COc1ccccc1C1CC(=O)Nc2nc(N3CCCCC3)sc21` (configuration not stated): 11.5%; `O=C1CSC(c2ccc(O)c(Cl)c2)c2c(n(C3CCOCC3)[nH]c2=O)N1` (configuration not stated): -3.08%.
For the compound `CCS(=O)(=O)N1CC[C@]2(C[C@@H](OCC3CC3)CO2)C1`, the cytotoxicity at 10 µM is -15.6%.
Next, `CCC1=N[C@@]2(CC[C@@H]3CN(S(=O)(=O)CC(C)C)C[C@@H]32)C(=O)N1C`: 5.24%; `COc1cc(NC(=O)NCC2CCCO2)cc(OC)c1` (configuration not stated): 15.6%; `CCn1cc(NC(=O)c2cc(C)nc(N3CCOCC3)n2)cn1`: 6%.
Next, `O=C(NC1=NCCCN1c1ccc(Cl)cc1)c1cccc(Cl)c1`: -17.5%; `CN(C)C(=O)c1cccc(C2CNCCN2C)c1` (configuration not stated): -3.15%; `CCn1c(C)nc2cc(NC(=O)CC3CCN(S(C)(=O)=O)CC3)ccc21`: 4.39%.
Next, `CN(C)c1cncc(C2CCN(CCO)CC2)n1`: 3.29%.
With `O=C(NCCNC(=O)C1CCN(c2ncccn2)CC1)c1ccoc1`, the cytotoxicity at 10 µM is -9.99%.
Next, `CC1CCN(S(=O)(=O)NC(C)Cc2ccco2)CC1` (configuration not stated): 3.53%; `CC(=O)N1CCCN(CCCc2ccccc2)CC1`: -9.28%.
Next, `CN(Cc1ccccc1F)C(=O)c1cc(Cl)c[nH]1`: -5.45%; `O=S(=O)(NCc1ccnc(-n2ccnc2)c1)c1cncc(Cl)c1`: 3.46%; `CCN(Cc1cnc(C)cn1)C1CCN(c2ccccc2)C1=O` (configuration not stated): 4.81%.
Under `COCCCNC(=O)c1c[nH]c2ccc(OC)cc12` stands -4.76%; under `CCn1nc(C)c(CNC(=O)NCC(C)(O)c2ccsc2)c1C` (configuration not stated), 7.59%.
Consider `O=C1OCCN1CCN1CCCN(Cc2ccccc2F)CC1`, for which the cytotoxicity at 10 µM was -7.11%.
Next, `O=C(NCCc1ccccn1)NC1CCN(c2ccccc2)C1=O` (configuration not stated): -2.84%.
On to `O=C(C(CNCc1cccc(O)c1)c1ccccc1)N1CCOCC1` (configuration not stated), for which the cytotoxicity at 10 µM was -2.06%.
As for `N#Cc1ccc(CN2C(=O)c3ccccc3CS2(=O)=O)c(F)c1`, the cytotoxicity at 10 µM was -0.639%.
Next, `Cc1c(C(=O)NC(C)C)nnn1-c1cccc(C(F)(F)F)c1`: -1.54%.
As for `Cc1cc(C)n(CC2CCCN2C(=O)c2ccc3c(c2)OCCO3)n1` (configuration not stated), the cytotoxicity at 10 µM worked out at 5.43%.
Regarding `CNC(=O)C1CCC(NC(=O)c2cc(C3CC3)n(C(C)(C)C)n2)CC1` (configuration not stated), the cytotoxicity at 10 µM stood at 4.74%.
Take `CCC(C)(C)C(=O)NCCCOC1CCOC1` (configuration not stated): the cytotoxicity at 10 µM was -6.21%.
Under `COCCN(C)c1ccc(NCc2cccnc2)nc1` stands -9.9%; under `CCOc1ccc(C(F)(F)F)cc1NC(=O)N1CCNC(=O)C1`, -1.11%.
Next, `COc1ccc(-c2ccc(C(=O)O)c(F)c2)c(F)c1`: -0.378%; `CCc1ccc(C(COC)NC(=O)c2ccc(O)nc2)o1` (configuration not stated): 3.06%.
Next, `O=C(CC1=CCCCC1)Nc1ccc(CN2C(=O)CCC2=O)cc1`: 0.719%.
Turning to `COc1ccnc(N(C)Cc2ccccc2OC(F)(F)F)n1`, the cytotoxicity at 10 µM came out at 6.15%.
Under `CCCS(=O)(=O)NC(=O)c1ccc(CC)o1` stands -8.37%; under `CC(Cc1ccco1)NC(=O)CSc1nnc[nH]1` (configuration not stated), 13%; under `COCC1CN(C(=O)Nc2cc(-n3cccc3)ccc2F)CCO1` (configuration not stated), 3.61%.
Consider `Cc1oc(C(=O)O)cc1S(=O)(=O)Nc1cccc(-n2nccc2C)c1`, for which the cytotoxicity at 10 µM was 4.46%.
Under `COC(=O)C1CCN(c2cncc(-n3nc(C)cc3C)n2)CC1` stands -9.44%; under `COc1cc(C)nc(N2CCN(C(=O)CCc3cscn3)CC2)n1`, -10.2%; under `CCOC(C)c1nc(CN2CCNCC2)cs1` (configuration not stated), -13.3%.
Next, `O=C(Nc1nncs1)NC1CCOc2ccccc21` (configuration not stated): -10.4%.
Under `COCCN1C(=O)C[C@@H]2[C@H]1CCN2C(=O)COc1ccccc1` stands -0.902%; under `CCN(Cc1nccs1)Cc1cc(Cl)ccc1OC`, -1.06%; under `CCCn1nc(C)c2c1NC(=O)CC2c1ccc(CN2CCCC2)s1` (configuration not stated), 0.355%.
Turning to `c1ccc(CCCN2CCN(CCn3cncn3)CC2)cc1`, the cytotoxicity at 10 µM was -11.3%.
Next, `COc1cccc(CNC(=O)N2CCN3CCNC(=O)C3C2)c1` (configuration not stated): 2.62%; `CN(CCc1ccccn1)C(=O)CCC1CCCN(S(C)(=O)=O)C1` (configuration not stated): 4.77%.
Next, `CS(=O)(=O)NCC1CCN(Cc2cc3ccccc3[nH]c2=O)C1` (configuration not stated): -6.92%; `COc1ccc(C(CC(=O)NCc2n[nH]c(N)n2)c2ccccc2)cc1` (configuration not stated): 7.66%; `CC(=O)N[C@@H]1C[C@H](Cc2ccccc2)O[C@H](c2ccc(C(=O)O)cc2)C1`: 2.76%.
For `CC(=O)N1CCCC(C(=O)N2Cc3nc(C)n(C)c(=O)c3C2)C1` (configuration not stated), the cytotoxicity at 10 µM is -3.65%.
Next, `COc1cccc(O)c1CN1CCCC(Nc2cccc(F)c2)C1` (configuration not stated): -4.47%; `O=C(CCN1CCOC(C(F)(F)F)C1)NCc1cccc(Cl)c1` (configuration not stated): 2.04%.
Next, `Cn1ncc2c(NCC3CCS(=O)(=O)C3)nc(-c3ccncc3)nc21` (configuration not stated): -3.91%; `COCCN(Cc1ccccn1)Cc1sccc1C`: -3.6%; `Cc1cccc(C(C(=O)NCc2nc(-c3cccnc3)no2)N(C)C)c1` (configuration not stated): 6.45%.
For `CCn1cc(CN2CCC(c3nnc(CN(C)C)n3CC)CC2)cn1`, the cytotoxicity at 10 µM was -22.3%.
Next, `CN1CCCN(C(=O)c2ccc3c(c2)nc(N2CCOCC2)n3C)CC1`: -11.9%; `CCNC(=O)[C@@H]1C[C@H](NC(=O)c2cncnc2C)CN1CCCSC`: -11.7%.
Under `COc1cccc(OCC2CCCN(C3CCN(C(C)=O)CC3)C2)c1` (configuration not stated) stands -18.3%.
Under `CS(=O)(=O)CCC(=O)N1CCC2(CCCN(C3CCOCC3)C2=O)C1` (configuration not stated) stands -7.64%; under `O=C(c1ccc(C2CCCO2)s1)N1CCS(=O)(=O)CC1` (configuration not stated), -14.8%.
For the compound `Cn1ccnc1CN1CCN(Cc2ccc(C#N)cc2F)CC1`, the cytotoxicity at 10 µM was -13.2%.
For `COc1c(CNC2CCCOc3ccccc32)c(C(C)C)nn1C` (configuration not stated), the cytotoxicity at 10 µM was -3.48%.
As for `O=C(c1nn(-c2ccccc2F)cc1O)N1CCCCC1`, the cytotoxicity at 10 µM turned out to be 3.36%.
Next, `NC(=O)NCCC(=O)NCc1nn(-c2ccccc2)c2c1CCC2`: -9.83%.
As to `CC(Cn1ccnc1)NC(=O)NCc1ccccn1` (configuration not stated), the cytotoxicity at 10 µM is -6.66%.
Turning to `Cc1cnn(CCNCc2csc(-c3ccc(C)o3)n2)c1`, the cytotoxicity at 10 µM is -1.64%.
Under `COC(=O)CN1CCC(C(=O)c2cc(F)ccc2F)CC1` stands -6.52%; under `CCc1nc(C2CCCN2CC(=O)N2CCCc3ccccc32)no1` (configuration not stated), -25.2%; under `CCOc1ccccc1OC1CCN(C(=O)c2csnn2)CC1`, -5.5%.
Next, `O=C(Cc1ccc2c(c1)CCO2)N1CCN(c2ccncc2)CC1`: -4.8%; `CN(Cc1ccsc1)C(=O)Nc1ccc(N2CCCC2)nc1`: -10.5%; `COc1ccc(CC(=O)N2CCCC(n3nc(C)cc3C)C2)cc1` (configuration not stated): 0.471%.
Next, `Cc1cc(C(=O)NCc2ccc(N3CCCC(C(N)=O)C3)cc2)on1` (configuration not stated): -9.56%.
As for `Cc1nn(C)c(N(C)C)c1CNCc1ccccc1CO`, the cytotoxicity at 10 µM is -8.84%.
Next, `Cc1nc(C2CCCN(C(=O)c3cccc4c3OCCO4)C2)no1` (configuration not stated): -8.93%; `O=C(CCN1CCCN(c2nccs2)CC1)Nc1ccccc1`: 10.5%; `Cc1cc(NC(=O)N(CC2CCOC2)C2CC2)no1` (configuration not stated): -0.457%.
Next, `NS(=O)(=O)Cc1ccc(CNC(=O)NCC2CCOC2)cc1` (configuration not stated): 1.18%; `Cc1ccccc1OC1CCN(CC(=O)Nc2ccn(C)n2)CC1`: -3.34%; `CCOC[C@H]1CC[C@H]2[C@H](CCN2Cc2c(C)noc2C)O1`: 3.23%.
Under `Fc1ccc(CN2CCO[C@H]3[C@H](OCCN4CCCC4)CC[C@@H]32)cc1` stands 2.17%.
`CS(=O)(=O)NCc1cnc2n1CCN(Cc1cccnc1)CC2`: the cytotoxicity at 10 µM turned out to be 5.66%.
Under `N#Cc1ccccc1N1CC2(CCCCN2CC2CC2)CC1=O` (configuration not stated) stands 10.7%.
For the compound `COc1c(CNCCNC(=O)c2ccccc2)c(C)nn1C`, the cytotoxicity at 10 µM is -4.74%.
Under `Cc1cccc(NC(=O)N2CCCn3cnc(CN4CCCC4)c3C2)c1` stands -12.2%; under `Cn1cc(C(=O)N[C@@H]2CN(Cc3cccs3)[C@@H]3CCCO[C@@H]32)cn1`, -13.4%.
Under `Cc1noc(C)c1CN1CCCC2(C1)CN(c1nccs1)CCO2` (configuration not stated) stands 8.47%; under `Cc1ccc(CN2CCOC3(COCCN(S(C)(=O)=O)C3)C2)o1` (configuration not stated), 11.7%; under `O=C1COC2(CCN(S(=O)(=O)C3CC3)CC2)CN1c1cccnc1`, -1.69%.
Next, `CSc1ncccc1C(=O)N1C[C@@H]2CC[C@H]1CN(c1ncccn1)C2`: -4.03%; `CCN1CCc2c(sc3c2C(=O)NC(C=Cc2ccccc2)N3)C1` (configuration not stated): 4.73%.
